Data taken from ChEMBL document CHEMBL3232832, “Derivatives of dibenzothiophene for positron emission tomography imaging of α7-nicotinic acetylcholine receptors” (J Med Chem, 2013).

What was measured:
[1] = Ratio of drug uptake in cortex to cerebellum in mouse; type: ADME, organism-based; conditions: in vivo
[2] = Selectivity ratio of Ki for alpha4beta2 nAChR (unknown origin) to Ki for rat cortical membrane alpha7 nAChR
[3] = Selectivity ratio of Ki for human 5HT3 receptor to Ki for rat cortical membrane alpha7 nAChR
Nucleic Acid [4] = experiment: Ratio of drug uptake in cortex to cerebellum in Danish Landrace pig; type: ADME, tissue-based, Sus scrofa; conditions: in vivo
[5] = target: T1, Neuronal acetylcholine receptor subunit alpha-7 (Rattus norvegicus, UniProt Q05941); experiment: Displacement of [125I]-alpha-BTX from rat alpha7-nAChR after 2 hrs by scintillation counting analysis
T1 sequence (Q05941 whole entry): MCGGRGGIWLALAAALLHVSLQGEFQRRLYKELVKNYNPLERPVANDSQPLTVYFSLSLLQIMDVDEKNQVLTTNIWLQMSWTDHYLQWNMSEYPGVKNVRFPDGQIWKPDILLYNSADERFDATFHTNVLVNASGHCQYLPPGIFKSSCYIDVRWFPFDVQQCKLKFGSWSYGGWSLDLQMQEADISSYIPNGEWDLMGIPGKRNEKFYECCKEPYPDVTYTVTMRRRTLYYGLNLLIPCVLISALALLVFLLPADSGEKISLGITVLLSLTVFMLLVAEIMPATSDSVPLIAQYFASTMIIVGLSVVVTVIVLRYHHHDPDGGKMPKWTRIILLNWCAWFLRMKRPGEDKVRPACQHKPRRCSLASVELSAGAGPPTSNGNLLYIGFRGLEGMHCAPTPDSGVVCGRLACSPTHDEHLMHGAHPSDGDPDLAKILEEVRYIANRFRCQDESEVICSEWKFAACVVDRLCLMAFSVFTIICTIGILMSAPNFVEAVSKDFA

[6] = target: T1, Neuronal acetylcholine receptor subunit alpha-7; experiment: Displacement of [125I]alpha-bungarotoxin from rat cortical membrane alpha7-nAChR after 150 mins by gamma-counting analysis
[7] = target: Neuronal acetylcholine receptor subunit alpha-7 (Homo sapiens, UniProt P36544); experiment: Binding affinity to alpha7 nAChR (unknown origin)
Sequence of Neuronal acetylcholine receptor subunit alpha-7 (Homo sapiens, UniProt P36544) (P36544 whole entry): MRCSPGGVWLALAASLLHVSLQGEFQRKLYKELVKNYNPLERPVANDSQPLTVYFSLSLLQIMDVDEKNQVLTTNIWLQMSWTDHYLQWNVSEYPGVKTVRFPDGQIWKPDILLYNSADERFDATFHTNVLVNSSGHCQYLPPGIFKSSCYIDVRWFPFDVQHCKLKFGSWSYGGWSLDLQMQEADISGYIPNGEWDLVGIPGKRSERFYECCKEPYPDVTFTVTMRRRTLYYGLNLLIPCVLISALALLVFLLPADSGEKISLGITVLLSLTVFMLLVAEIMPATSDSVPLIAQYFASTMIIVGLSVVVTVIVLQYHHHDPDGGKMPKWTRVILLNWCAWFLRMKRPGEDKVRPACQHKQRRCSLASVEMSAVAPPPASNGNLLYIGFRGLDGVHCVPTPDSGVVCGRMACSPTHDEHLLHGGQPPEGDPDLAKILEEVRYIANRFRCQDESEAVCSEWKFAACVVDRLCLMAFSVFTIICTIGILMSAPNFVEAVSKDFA

[8] = target: T1, Neuronal acetylcholine receptor subunit alpha-7; experiment: Displacement of [3H]MLA from rat alpha7 nAChR
Nucleic Acid [9] = experiment: Ratio of drug uptake in cortex to cerebellum in CD-1 mouse by gamma-counting analysis; type: ADME, tissue-based; conditions: in vivo
Nucleic Acid [10] = experiment: Ratio of drug uptake in cortex to cerebellum in pig; type: ADME, tissue-based, Sus scrofa; conditions: in vivo
[11] = target: T1, Neuronal acetylcholine receptor subunit alpha-7; experiment: Displacement of [125I]alpha-bungarotoxin from Sprague-Dawley rat brain alpha7-nAChR after 3 hrs
Nucleic Acid [12] = experiment: Ratio of drug uptake in cortex to cerebellum in CD-1 mouse at 0.67 MBq after 5 to 120 mins; type: ADME; conditions: in vivo
[13] = target: T1, Neuronal acetylcholine receptor subunit alpha-7; experiment: Binding affinity to rat brain alpha7 nAChR
Nucleic Acid [14] = experiment: Ratio of drug uptake from cortex to cerebellum in CD-1 mouse after 90 mins; type: ADME, tissue-based; conditions: 1.5 h
[15] = Drug uptake in CD-1 mouse superior and inferior colliculus at 70 uCi, iv followed by compound washout by gamma-counting analysis; type: ADME, organism-based; conditions: in vivo
In short: (§1)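 Male CD-1 mice (25–30 g) given [18F]radioligand i.v. into a lateral tail vein (70 µCi, 8000–12000 mCi/µmol, in 0.2 mL saline). Killed by cervical dislocation at various times, three per time point. Brains dissected on ice; regions weighed and gamma-counted with injectate standards. Result as %ID/g.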

[16] = Drug uptake in CD-1 mouse superior and inferior colliculus at 0.07 mCi, iv after 90 mins in presence of 3-(1,4-Diazabicyclo[3.2.2]nonan-4-yl)dibenzo[b,d]-thiophene 5,5-dioxide; type: ADME, organism-based; conditions: in vivo, 1.5 h
In short: (§2)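 Male CD-1 mice. [18F]tracer (0.07 mCi, SA 11000 mCi/µmol, i.v.) co-injected with α7 antagonist blocker at 0.001, 0.0045 or 0.014 mg/kg, handled as in the dose-escalation blockade. Brain regions harvested at 90 min and gamma-counted. %ID/g, mean ± SD, n=3; ANOVA versus controls.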

Cerebellum [17] = experiment: Ratio of clearance in CD-1 mouse cerebellum to clearance in CD-1 mouse other brain tissues at 70 uCi, iv followed by compound washout after 90 mins by gamma-counting analysis; type: ADME, organism-based; conditions: in vivo, 1.5 h
In short: (§3)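 CD-1 mouse baseline biodistribution after i.v. [18F]radioligand (70 µCi, 8000–12000 mCi/µmol, in 0.2 mL saline), three mice per time point to 90 min. Regional gamma-counting gave %ID/g, and each region was expressed as a ratio to cerebellum.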

Mus musculus [18] = experiment: Toxicity in CD-1 mouse assessed as change in behavioral activity at 0.07 mCi, iv after 90 mins in presence of 7-(1,4-Diazabicyclo[3.2.2]nonan-4-yl)-2-fluorodibenzo[b,d]-thiophene 5,5-Dioxide; type: organism-based; conditions: in vivo, 1.5 h
In short: (§4)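 CD-1 mice observed for behavioral and locomotor changes during self-blockade studies. [18F]tracer (0.07 mCi, i.v.) was co-injected with the non-radioactive ligand at 0.3 or 0.2 mg/kg i.v., dissolved in saline at pH 5.5. Brains were harvested at 90 min.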

Thalamus = experiment: Drug uptake in CD-1 mouse thalamus at 70 uCi, iv followed by compound washout by gamma-counting analysis; type: ADME, organism-based; conditions: in vivo; in short: as §1
Hippocampus [19] = experiment: Drug uptake in CD-1 mouse hippocampus at 0.07 mCi, iv after 90 mins in presence of 3-(1,4-Diazabicyclo[3.2.2]nonan-4-yl)dibenzo[b,d]-thiophene 5,5-dioxide; type: ADME, organism-based; conditions: in vivo, 1.5 h
Cerebellum [20] = experiment: Drug uptake in CD-1 mouse cerebellum at 0.07 mCi, iv after 90 mins in presence of 3-(1,4-Diazabicyclo[3.2.2]nonan-4-yl)dibenzo[b,d]-thiophene 5,5-dioxide; type: ADME, organism-based; conditions: in vivo, 1.5 h
Striatum = experiment: Drug uptake in CD-1 mouse striatum at 70 uCi, iv followed by compound washout by gamma-counting analysis; type: ADME, organism-based; conditions: in vivo; in short: as §1
Cerebellum [21] = experiment: Drug uptake in CD-1 mouse cerebellum at 0.07 mCi, iv after 90 mins in presence of 3-(1,4-Diazabicyclo[3.2.2]nonan-4-yl)-6-fluorodibenzo[b,d]thiophene 5,5-Dioxide; type: ADME, organism-based; conditions: in vivo, 1.5 h
In short: (§5)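 Male CD-1 mice, n=3. [18F] radiotracer (70 µCi, 0.2 mL) given i.v. together with unlabeled blocker in saline pH 5.5. Brain regions dissected at 90 min, gamma counted, expressed as %ID/g.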

[22] = Drug uptake in CD-1 mouse frontal cortex at 70 uCi, iv followed by compound washout by gamma-counting analysis; type: ADME, organism-based; conditions: in vivo
In short: (§6)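 Male CD-1 mice (25–30 g), three per time point. [18F] radiotracer (70 µCi, SA 8000–12000 mCi/µmol, in 0.2 mL saline) given by tail vein. Killed at several times up to 90 min. Dissected regions weighed and gamma counted against injectate standards, giving %ID/g.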

Nucleic Acid [23] = experiment: Ratio of drug uptake from superior and inferior colliculus to cerebellum in CD-1 mouse after 90 mins; type: ADME, nucleic-acid assay; conditions: 1.5 h; in short: as §3
Mus musculus [24] = experiment: Toxicity in CD-1 mouse assessed as change in locomotor activity at 0.07 mCi, iv after 90 mins in presence of 7-(1,4-Diazabicyclo[3.2.2]nonan-4-yl)-2-fluorodibenzo[b,d]-thiophene 5,5-Dioxide; type: organism-based; conditions: in vivo, 1.5 h; in short: as §4
Nucleic Acid [25] = experiment: Ratio of drug uptake from hippocampus to cerebellum in CD-1 mouse after 90 mins; type: ADME, nucleic-acid assay; conditions: 1.5 h
Cerebellum [26] = experiment: Drug uptake in CD-1 mouse cerebellum at 0.07 mCi, iv after 90 mins in presence of 7-(1,4-Diazabicyclo[3.2.2]nonan-4-yl)-2-fluorodibenzo[b,d]-thiophene 5,5-Dioxide; type: ADME, organism-based; conditions: in vivo, 1.5 h; in short: as §5
Hippocampus [27] = experiment: Drug uptake in CD-1 mouse hippocampus at 70 uCi, iv followed by compound washout by gamma-counting analysis; type: ADME, organism-based; conditions: in vivo; in short: as §6
Brain = experiment: Drug uptake in CD-1 mouse other brain regions at 0.07 mCi, iv after 90 mins in presence of 3-(1,4-Diazabicyclo[3.2.2]nonan-4-yl)dibenzo[b,d]-thiophene 5,5-dioxide; type: ADME, organism-based; conditions: in vivo, 1.5 h; in short: as §2
Cerebellum [28] = experiment: Drug uptake in CD-1 mouse colliculus at 0.07 mCi, iv after 90 mins relative to drug uptake in CD-1 mouse cerebellum; type: ADME, organism-based; conditions: in vivo, 1.5 h
Cerebellum [29] = experiment: Drug uptake in CD-1 mouse cerebellum at 70 uCi, iv followed by compound washout by gamma-counting analysis; type: ADME, organism-based; conditions: in vivo; in short: as §6

`O=[11C](Nc1ccc(Br)cc1)OC1CN2CCC1CC2` (stereo unspecified) gave a Ratio [1] of 0.3.

For `O=S1(=O)c2cc(N3CCN4CCC3CC4)ccc2-c2cccc(F)c21`, the Ratio Ki [2] was 1370 and the Ratio Ki [3] was 561.

`[11CH3]n1cccc1-c1nnc(N2CCN3CCC2CC3)o1` gave a Ratio (Nucleic Acid [4]) of 1, a Ki [5] of 2.2 nM and a Ki [6] of 20.4 nM.

`CN1C[C@H]2CN(c3ccc4c(c3)C(=O)c3cc(N5C[C@@H]6CN([11CH3])[C@@H]6C5)ccc3-4)C[C@H]21` showed a Ki [7] of 0.092 nM.

For `O=S1(=O)c2ccccc2-c2ccc(N3CCN4CCC3CC4)c(F)c21`, the Ratio Ki [2] was 66.

Compound `[18F]c1ccccc1-c1cnc2c(c1)CC1(CN3CCC1CC3)O2` (stereo unspecified) has a Ratio [1] of 0.8, a Ki [6] of 3.3 nM and a Ki [8] of 0.2 nM.

Compound `[11CH3]N1CC2CN(c3ccc(-c4ccc5[nH]ccc5c4)nn3)CC2C1` (stereo unspecified) has a Ki [7] of 0.24 nM and a Ratio (Nucleic Acid [9]) of 0.5.

In the case of `O=S1(=O)c2ccc(F)cc2-c2ccc(N3CCN4CCC3CC4)cc21`, the Ratio Ki [2] is reported as 663 and the Ratio Ki [3] is reported as 378.

Compound `[11CH3]N1CC2CN(c3ccc4oc5ccccc5c(=O)c4c3)CC2C1` (stereo unspecified) has a Ki [8] of 11 nM.

Compound `[18F]c1ccc(-c2nnc(N3CCN4CCC3CC4)o2)cc1` has a Ki [7] of 11.6 nM, a Ratio [1] of 0.4 and a Ki [6] of 38 nM. The Ratio (Nucleic Acid [10]) was 0.8.

Work on `O=S1(=O)c2ccccc2-c2c(N3CCN4CCC3CC4)ccc(F)c21` yielded a Ratio Ki [2] of 210.

Work on `[11CH3]c1ccc(OC(=O)N2CCN3CCC2CC3)cc1` yielded a Ratio [1] of 0.6 and a Ki [11] of 46 nM.

`[125I]c1occc1-c1cnc2c(c1)CC1(CN3CCC1CC3)O2` (stereo unspecified) showed a Ratio (Nucleic Acid [12]) of 0.6.

Work on `[11CH3]N1CC2CN(c3ccc(-c4ccccc4)nn3)CC2C1` (stereo unspecified) yielded a Ratio [1] of 0.2 and a Ki [13] of 10.8 nM.

With `O=S1(=O)c2ccc([18F])cc2-c2ccc(N3CCN4CCC3CC4)cc21` the Ratio (Nucleic Acid [14]) was 2, the Drug uptake [15] was “Active” and the Drug uptake [16] was “Not Active”. For the same compound, the Ratio (Cerebellum [17]) was 4.5, the Activity (Mus musculus [18]) was “Non-toxic” and the Drug uptake (Thalamus) was “Active”. For the same compound, the Drug uptake (Hippocampus [19]) was “Not Active”, the Drug uptake (Cerebellum [20]) was “Not Active” and the Drug uptake (Striatum) was “Active”. The Drug uptake (Cerebellum [21]) was “Active”, the Drug uptake [22] was “Active” and the Ratio (Nucleic Acid [23]) was 2. The Activity (Mus musculus [24]) was “Non-toxic”, the Ratio (Nucleic Acid [25]) was 3.1 and the Drug uptake (Cerebellum [26]) was “Active”. For the same compound, the Drug uptake (Hippocampus [27]) was “Active”, the Drug uptake (Brain) was “Not Active” and the Drug uptake (Cerebellum [28]) was 80%. The Drug uptake (Cerebellum [29]) was “Active”.

Compound `O=S1(=O)c2ccc(I)cc2-c2ccc(N3CCN4CCC3CC4)cc21` has a Ratio Ki [2] of 63.
